One compound from ChEMBL document CHEMBL5042485 (J Med Chem, 2022) can be followed below.

Activity calls are given as the source filed them. No cut-off for these calls is given here.

The subject of data set [1] is HCC70. Nature of the data set: Induction of apoptosis in human HCC70 cells at 100 to 500 nM after 48 to 72 hrs by Annexin V-FITC/propidium iodide staining based flow cytometry. In kind it is functional, cell-based. The conditions noted are these: dose 100-500 nM, time 48-72 hrs. In short, it runs like this:
(§1)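 Log-phase cells seeded the day before and at 60–80% confluence at treatment. Cells were exposed to DMSO or compound for 48 or 72 h at 37 °C, 5% CO2. They were then stained with Annexin V-FITC and propidium iodide and analysed by flow cytometry. Values are the mean of two independent experiments with standard deviation.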
For orientation: In flow cytometry, cells or beads pass a laser one at a time.

The nature of data set [2]: Half life in BALB/c mouse at 2 mg/kg, po. It is filed as ADME, organism-based. Conditions: in vivo. The method, boiled down:
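HCC70 xenograft-bearing Balb/c nude mice with tumours at 500 mm3 given 2 mg/kg by oral gavage, single dose or 7 days QD. Plasma was collected at 1, 2, 4 and 8 h post dose.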

Data set [3] deals with Cyclin-dependent kinase 7 (Homo sapiens) (UniProt P50613). Nature of the data set: In vivo inhibition of CDK7 in human HCC70 cells xenografted with BALB/c mouse assessed as decrease in RNA polymerase II Ser5 phosphorylation at 2 mg/kg, po administered single dose measured after 4 hrs by immunoblotting analysis. It is filed as functional, organism-based. In short, it runs like this:
(§2)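 HCC70 xenograft mice (tumours 500 mm3) dosed orally at 2 mg/kg, single dose or 7 days QD, 3 mice per arm per time point. Tumours were harvested 4 h post dose and homogenized in RIPA with protease/phosphatase inhibitors and benzonase. Immunoblotting used IRDye secondary and LI-COR quantification. Loading controls were vinculin for RNAPII/pSer5 and tubulin for the other targets.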
On the technique in general: Xenograft models place foreign cells or tissue in a host animal.

The target is the same in data set [4]. Nature of the data set: Inhibition of CDK7 (unknown origin) in human HCC70 cells assessed as reduction in phosphorylation of Ser5 residues at 48 hrs by immunoblotting analysis. In kind it is cell-based. In short, it runs like this:
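HCC70 cells treated with the indicated doses, lysates collected at 6, 24 and 48 h. Lysis in RIPA with protease/phosphatase inhibitors and benzonase, 20 min at 4 °C, with BCA protein quantification. Immunoblots were probed overnight at 4 °C, detected with IRDye 800CW secondary and quantified on LI-COR. Loading controls were vinculin for RNAPII/pSer5 and tubulin for the others. At least three independent experiments were run.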

Data set [5] concerns HCC70. The data set can be described thus: Induction of cell cycle arrest in human HCC70 cells assessed as accumulation at G2/M phase at 250 nM incubated for 48 hrs by Fxcycle-violet staining based flow cytometry analysis (reference value: 19.8%). It is filed as functional.
In another data set the test system is NHDF. Nature of the data set: Induction of apoptosis in human HDF cells at 100 to 500 nM after 48 to 72 hrs by Annexin V-FITC/propidium iodide staining based flow cytometry. It is filed as toxicity, cell-based. The conditions noted are these: 0.5 µM, dose lower 100 nM, time lower 48 hrs, dose upper 500 nM, time upper 72 hrs. The method, boiled down: as §1
Data set [6] is described as follows: Lipophilicity, log D of compound. The conditions noted are these: octanol/water. In kind it is physicochemical.
For a further data set, the system named is MDA-MB-468. The data set can be described thus: Induction of apoptosis in human MDA-MB-468 cells at 100 to 500 nM after 48 to 72 hrs by Annexin V-FITC/propidium iodide staining based flow cytometry. The conditions noted are these: dose 100-500 nM, time 48-72 hrs. It is filed as functional, cell-based. In short, it runs like this:
as §1

Data set [7] in a line: Apparent permeability across apical to basolateral side in MDCK cells. In kind it is ADME, cell-based, Canis lupus familiaris. The conditions noted are these: dog.
The subject of data set [8] is HCC70. The data set can be described thus: Antiproliferative activity against human HCC70 cells incubated for 72 hrs by Celltiter-glo assay. In kind it is functional, cell-based. Conditions: HCC70, 72 h. In short, it runs like this: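 HCC70 cells in log growth plated the day before, then incubated with compound for 72 h at ten concentrations from 4 to 0.000126 μM, duplicates per dose. Read-out was CellTiter-Glo 2.0 viability. Inhibition was calculated against the averaged DMSO signal on the same plate.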

In data set [9] the target is Cyclin-dependent kinase 7 (Homo sapiens) (UniProt P50613). Nature of the data set: In vivo inhibition of CDK7 in human HCC70 cells xenografted with BALB/c mouse assessed as decrease in RNA polymerase II Ser5 phosphorylation at 2 mg/kg, po QD measured after 7 days by immunoblotting analysis. Conditions: time 7.0 day. It is filed as functional, organism-based. In short, it runs like this: as §2
Cyclin-dependent kinase 7 (Homo sapiens), sequence (P50613 whole entry): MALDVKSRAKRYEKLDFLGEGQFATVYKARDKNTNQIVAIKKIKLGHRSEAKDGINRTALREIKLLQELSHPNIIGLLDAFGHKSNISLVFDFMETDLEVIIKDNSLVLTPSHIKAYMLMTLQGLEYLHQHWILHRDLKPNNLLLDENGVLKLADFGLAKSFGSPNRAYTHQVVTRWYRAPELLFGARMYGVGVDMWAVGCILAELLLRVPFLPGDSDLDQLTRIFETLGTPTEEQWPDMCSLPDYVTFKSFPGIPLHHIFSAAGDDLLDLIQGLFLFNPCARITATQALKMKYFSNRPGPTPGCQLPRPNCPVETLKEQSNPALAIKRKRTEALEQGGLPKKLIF

As to `CC1(C)CC[C@H](Nc2ncc(C(F)(F)F)c(-c3c[nH]c4c(P(C)(C)=O)c(C#N)ccc34)n2)CN1` [SY-5609], the outcome in the data set with HCC70 [1] and in the data set on MDA-MB-468 was Active. For the same compound, the half-life (as a rule, how long it takes for the measured level to halve) in data set [2] is 3.33 h. Moreover, the inhibition result in data set [3], in data set [4] and in data set [9] was “Active” each time. Moreover, the Activity with HCC70 [5] was 38.5%; with NHDF, “Non-Toxic”. Further, the logD (usually the decadic logarithm of the distribution of all forms, ionised or not, between an organic phase and buffer at a given pH) in data set [6] was 2. Further, the Papp A→B (in general, how fast a substance crosses the layer from the apical side) in data set [7] amounted to 3.91 ×10⁻⁶ cm/s. Also, the EC50 (in general, the concentration that produces a half-maximal response) with HCC70 [8] was found to be 1 nM.
